Values belong to the compound of their own block, whether it stands above or below them. Calls of active or inactive are those of the source. The rule behind the calls is not given here.
Columns and labels:
[1] = target: T1, 5-hydroxytryptamine receptor 7 (Homo sapiens, UniProt P34969); assay: Displacement of [3H]-5-CT from human cloned 5HT7 receptor
[2] = target: T2, 5-hydroxytryptamine receptor 1A (Homo sapiens) (UniProt P08908); assay: Displacement of [3H]-8-OH-DPAT from human cloned 5HT1A receptor at 100 nM
T2 sequence (whole entry): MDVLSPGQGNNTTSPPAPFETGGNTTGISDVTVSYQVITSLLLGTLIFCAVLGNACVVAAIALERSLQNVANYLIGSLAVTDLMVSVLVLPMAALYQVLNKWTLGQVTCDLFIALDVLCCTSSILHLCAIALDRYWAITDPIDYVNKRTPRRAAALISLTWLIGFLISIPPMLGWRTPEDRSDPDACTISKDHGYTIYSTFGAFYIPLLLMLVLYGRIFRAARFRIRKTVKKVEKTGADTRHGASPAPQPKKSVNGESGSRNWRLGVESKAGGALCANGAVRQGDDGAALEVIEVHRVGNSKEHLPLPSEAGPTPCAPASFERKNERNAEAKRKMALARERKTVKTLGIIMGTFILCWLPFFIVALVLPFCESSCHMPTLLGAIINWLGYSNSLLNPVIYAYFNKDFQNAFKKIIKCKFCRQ

[3] = target: Adrenergic receptor alpha-1 (Rattus norvegicus) (UniProt P15823+P23944+P43140); assay: Displacement of [3H]prazoin from rat cerebral cortex adrenergic alpha1 receptor at 100 nM; assay type: tissue-based
Procedure, shortened: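 [3H]prazosin displacement was measured on rat cerebral cortex membranes, using one test concentration of 100 nM. Values are the mean of two independent experiments.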

[4] = target: 5-hydroxytryptamine receptor 7 (Cavia porcellus) (UniProt P50407); assay: Agonist activity at 5HT7 receptor in guinea pig ileum assessed as inhibition of substance P-induced smooth muscle contraction at 0.5 uM in presence of 3 uM SB-269970; assay type: functional, tissue-based
Procedure, shortened: (§1)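 Isolated guinea pig ileum was contracted with substance P. Relaxation was scored as percent relaxation of that contraction. Each run included a cocktail of non-5-HT7 receptor antagonists. To test 5-HT7 mediation, relaxation was repeated with the selective 5-HT7 antagonist at 3 μM; reversal was taken as 5-HT7-mediated.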

[5] = target: 5-hydroxytryptamine receptor 7 (Cavia porcellus) (UniProt P50407); assay: Agonist activity at 5HT7 receptor in guinea pig ileum assessed as inhibition of substance P-induced smooth muscle contraction at 1 uM; assay type: functional, tissue-based; procedure, shortened: as §1
[6] = target: 5-hydroxytryptamine receptor 7 (Cavia porcellus) (UniProt P50407); assay: Agonist activity at 5HT7 receptor in guinea pig ileum assessed as inhibition of substance P-induced smooth muscle contraction at 1 uM in presence of 3 uM SB-269970; assay type: functional, tissue-based; procedure, shortened: as §1
[7] = target: 5-hydroxytryptamine receptor 7 (Cavia porcellus) (UniProt P50407); assay: Agonist activity at 5HT7 receptor in guinea pig ileum assessed as inhibition of substance P-induced smooth muscle contraction at 0.5 uM; assay type: functional, tissue-based; procedure, shortened: as §1
[8] = target: T3, Adrenergic receptor alpha-1 (Rattus norvegicus, UniProt P15823+P23944+P43140); assay: Displacement of [3H]prazoin from rat cerebral cortex adrenergic alpha1 receptor; assay type: tissue-based
T3 sequence (P15823 whole entry): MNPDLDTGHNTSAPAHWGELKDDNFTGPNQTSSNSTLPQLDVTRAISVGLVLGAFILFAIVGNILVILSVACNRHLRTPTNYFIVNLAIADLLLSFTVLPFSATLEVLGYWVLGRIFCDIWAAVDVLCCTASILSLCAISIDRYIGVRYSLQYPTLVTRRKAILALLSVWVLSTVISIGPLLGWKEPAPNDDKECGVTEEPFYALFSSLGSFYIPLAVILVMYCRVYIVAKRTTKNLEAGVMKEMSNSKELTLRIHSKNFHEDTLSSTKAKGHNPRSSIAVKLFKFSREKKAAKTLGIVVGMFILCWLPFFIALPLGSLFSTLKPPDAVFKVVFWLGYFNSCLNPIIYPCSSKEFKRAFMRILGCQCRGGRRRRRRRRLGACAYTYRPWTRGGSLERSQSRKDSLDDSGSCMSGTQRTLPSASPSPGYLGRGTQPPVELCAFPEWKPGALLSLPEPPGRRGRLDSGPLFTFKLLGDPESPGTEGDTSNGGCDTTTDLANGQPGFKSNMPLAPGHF
T3 sequence (P23944 whole entry): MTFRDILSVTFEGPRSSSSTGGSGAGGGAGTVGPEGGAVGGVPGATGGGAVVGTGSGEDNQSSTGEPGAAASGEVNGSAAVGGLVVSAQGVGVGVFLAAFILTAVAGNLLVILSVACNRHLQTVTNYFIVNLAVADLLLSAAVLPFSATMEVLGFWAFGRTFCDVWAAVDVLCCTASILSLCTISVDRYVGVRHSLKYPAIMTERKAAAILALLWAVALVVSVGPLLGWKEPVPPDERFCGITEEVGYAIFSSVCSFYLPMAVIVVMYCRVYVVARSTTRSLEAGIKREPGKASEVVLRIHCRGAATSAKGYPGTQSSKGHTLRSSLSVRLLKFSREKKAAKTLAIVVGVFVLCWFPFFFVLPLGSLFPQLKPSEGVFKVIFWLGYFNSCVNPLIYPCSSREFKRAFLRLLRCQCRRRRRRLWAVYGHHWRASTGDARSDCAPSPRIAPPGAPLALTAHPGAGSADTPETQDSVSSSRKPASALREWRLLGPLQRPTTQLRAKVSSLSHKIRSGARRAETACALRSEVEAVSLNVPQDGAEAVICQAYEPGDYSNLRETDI
T3 sequence (P43140 whole entry): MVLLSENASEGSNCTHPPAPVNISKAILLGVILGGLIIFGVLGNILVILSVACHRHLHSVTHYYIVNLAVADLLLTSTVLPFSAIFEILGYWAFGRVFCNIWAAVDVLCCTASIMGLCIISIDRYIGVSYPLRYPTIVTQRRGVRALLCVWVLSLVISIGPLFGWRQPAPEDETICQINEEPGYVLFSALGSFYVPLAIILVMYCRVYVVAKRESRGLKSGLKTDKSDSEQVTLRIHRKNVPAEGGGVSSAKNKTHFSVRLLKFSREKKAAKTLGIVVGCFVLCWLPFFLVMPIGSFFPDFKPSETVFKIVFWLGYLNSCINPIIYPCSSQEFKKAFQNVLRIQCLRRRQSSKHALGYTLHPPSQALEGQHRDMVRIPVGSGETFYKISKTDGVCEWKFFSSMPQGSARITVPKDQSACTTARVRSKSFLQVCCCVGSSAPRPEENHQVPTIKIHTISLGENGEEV

[9] = target: 5-hydroxytryptamine receptor 7 (Cavia porcellus) (UniProt P50407); assay: Agonist activity at 5HT7 receptor in guinea pig ileum assessed as inhibition of substance P-induced smooth muscle contraction at 2 uM in presence of 3 uM SB-269970; assay type: functional, tissue-based; procedure, shortened: as §1
[10] = target: 5-hydroxytryptamine receptor 7 (Cavia porcellus) (UniProt P50407); assay: Agonist activity at 5HT7 receptor in guinea pig ileum assessed as inhibition of substance P-induced smooth muscle contraction at 2 uM; assay type: functional, tissue-based; procedure, shortened: as §1
[11] = target: T4, 5-hydroxytryptamine receptor 1A (Homo sapiens, UniProt P08908); assay: Displacement of [3H]-8-OH-DPAT from human cloned 5HT1A receptor
T4 sequence (P08908 whole entry): T2 sequence (whole entry)

[12] = target: T1, 5-hydroxytryptamine receptor 7; assay: Agonist activity at human 5HT7A receptor expressed in human HeLa cells assessed as stimulation of cAMP accumulation; assay type: functional, cell-based
Procedure, shortened: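 HeLa cells stably expressing human 5-HT7(a) receptor were cultured and seeded into 96-well plates. Cells were exposed to test agent alone, and intracellular cAMP was measured by ELISA.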

[13] = target: T1, 5-hydroxytryptamine receptor 7; assay: Antagonist activity at human 5HT7A receptor expressed in human HeLa cells assessed as inhibition of 5-HT-induced cAMP accumulation by ELISA; assay type: functional, cell-based
Procedure, shortened: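 HeLa cells stably expressing human 5-HT7(a) were seeded in 96-well plates. They were co-treated with 1 μM 5-HT plus test agent. Intracellular cAMP was read by ELISA, and IC50 was taken for inhibition of 5-HT-stimulated cAMP accumulation.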

[14] = target: 5-hydroxytryptamine receptor 7 (Rattus norvegicus, UniProt P32305); assay: Displacement of [3H]LSD from rat kidney proximal convoluted tubule 5HT7R expressed in COS7 cells; assay type: cell-based, COS-7
Chain of 5-hydroxytryptamine receptor 7 (Rattus norvegicus, UniProt P32305) (P32305 whole entry): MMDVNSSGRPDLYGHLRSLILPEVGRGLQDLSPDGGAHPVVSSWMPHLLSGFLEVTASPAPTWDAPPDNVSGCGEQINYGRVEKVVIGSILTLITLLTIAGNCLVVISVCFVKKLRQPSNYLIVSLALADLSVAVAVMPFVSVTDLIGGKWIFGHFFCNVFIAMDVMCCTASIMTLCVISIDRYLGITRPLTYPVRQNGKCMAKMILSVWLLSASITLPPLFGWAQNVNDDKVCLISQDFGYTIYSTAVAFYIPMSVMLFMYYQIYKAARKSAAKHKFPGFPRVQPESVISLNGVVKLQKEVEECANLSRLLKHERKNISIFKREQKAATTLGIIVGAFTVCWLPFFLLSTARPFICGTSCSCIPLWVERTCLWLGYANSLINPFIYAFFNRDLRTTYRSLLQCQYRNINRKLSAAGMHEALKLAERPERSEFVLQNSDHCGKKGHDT

Chain of 5-hydroxytryptamine receptor 7 (Cavia porcellus) (P50407 whole entry): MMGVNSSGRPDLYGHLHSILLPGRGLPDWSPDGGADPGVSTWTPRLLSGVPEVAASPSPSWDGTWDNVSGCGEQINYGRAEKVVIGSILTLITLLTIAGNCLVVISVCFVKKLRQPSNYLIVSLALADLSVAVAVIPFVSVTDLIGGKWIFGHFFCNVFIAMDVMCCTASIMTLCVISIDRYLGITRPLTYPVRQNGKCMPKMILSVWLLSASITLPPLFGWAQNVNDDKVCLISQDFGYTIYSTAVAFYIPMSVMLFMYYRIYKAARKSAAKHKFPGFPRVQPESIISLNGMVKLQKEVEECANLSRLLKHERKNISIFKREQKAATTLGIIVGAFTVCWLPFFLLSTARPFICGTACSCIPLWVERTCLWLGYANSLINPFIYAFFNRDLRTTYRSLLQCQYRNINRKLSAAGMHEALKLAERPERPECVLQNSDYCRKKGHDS
T1 sequence (P34969 whole entry): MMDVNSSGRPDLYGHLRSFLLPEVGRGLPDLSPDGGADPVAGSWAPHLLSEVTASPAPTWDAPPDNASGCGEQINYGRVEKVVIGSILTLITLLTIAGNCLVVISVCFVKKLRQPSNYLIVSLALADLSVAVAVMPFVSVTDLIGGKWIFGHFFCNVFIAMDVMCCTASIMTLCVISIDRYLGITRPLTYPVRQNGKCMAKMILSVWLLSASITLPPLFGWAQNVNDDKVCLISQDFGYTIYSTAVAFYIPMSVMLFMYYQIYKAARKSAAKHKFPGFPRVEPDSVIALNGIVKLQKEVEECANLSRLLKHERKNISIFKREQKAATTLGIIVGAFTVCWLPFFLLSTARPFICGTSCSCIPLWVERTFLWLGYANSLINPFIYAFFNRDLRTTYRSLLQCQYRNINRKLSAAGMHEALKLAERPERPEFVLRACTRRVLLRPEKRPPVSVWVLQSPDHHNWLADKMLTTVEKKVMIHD

SMILES: c1ccc(-c2ccccc2N2CCNCC2)nc1
Ki [1]: 0.023 µM
Activity [2]: 23%
Activity [3]: 11%

SMILES: Fc1ccc(-c2ccccc2N2CCNCC2)cc1
Ki [1]: 0.0027 µM
Activity [4]: inactive
Activity [5]: Active
Activity [2]: 15%
Activity [6]: inactive
Activity [7]: Active
Activity [3]: 14%

Ki [1]: > 5 µM
Activity [2]: 42%
Activity [3]: 29%
SMILES: COc1ccc(-c2cccc(N3CCNCC3)c2)cc1

SMILES: Cc1ccc(-c2ccccc2N2CCNCC2)cc1C
Ki [1]: 0.0019 µM
Ki [8]: 0.165 µM
Activity [5]: Active
Activity [2]: 22%
Activity [9]: inactive
Activity [10]: Active

SMILES: Cc1nn(C)c(C)c1-c1cccc2c1CC[C@H](N(C)C)C2
Activity [5]: Active
Activity [6]: inactive
Activity [7]: inactive
Activity [9]: inactive
Activity [10]: Active

SMILES: c1ccc(-c2cccc(N3CCNCC3)c2)cc1
Ki [1]: 0.025 µM
Activity [3]: 21%
Ki [11]: 0.0721 µM

SMILES: c1ccc(-c2ccccc2N2CCNCC2)cc1
Ki [1]: 0.0014 µM
Ki [8]: 0.0591 µM
Activity [4]: inactive
Activity [5]: Active
Activity [6]: inactive
Activity [7]: Active
Activity [12]: inactive
IC50 [13]: 0.531 µM
Ki [11]: 0.099 µM

SMILES: COc1ccc(-c2ccccc2N2CCNCC2)cc1
Ki [1]: 0.0026 µM
Ki [8]: 0.156 µM
Activity [4]: inactive
Activity [5]: Active
Activity [6]: inactive
Activity [7]: Active
Activity [12]: inactive
IC50 [13]: 0.438 µM
Ki [11]: 0.476 µM

Ki [1]: 0.0082 µM
SMILES: COc1ccccc1-c1cccc(N2CCNCC2)c1

SMILES: Cc1ccccc1-c1ccccc1N1CCNCC1
Ki [1]: 0.0069 µM

SMILES: Cc1ccccc1-c1cccc(N2CCNCC2)c1
Ki [1]: 0.0014 µM
Ki [11]: 0.0174 µM

SMILES: O=[N+]([O-])c1ccc(-c2ccccc2N2CCNCC2)cc1
Ki [1]: 0.007 µM
Ki [8]: 0.105 µM
Activity [2]: 16%

SMILES: Fc1ccc(-c2cccc(N3CCNCC3)c2)cc1
Ki [1]: 0.109 µM
Activity [3]: 3%
Ki [11]: 0.0632 µM

Ki [1]: 0.093 µM
Activity [2]: 34%
Activity [3]: 7%
SMILES: Cc1ccc(-c2cccc(N3CCNCC3)c2)cc1C

Ki [1]: 0.013 µM
Activity [3]: 8%
Ki [11]: 0.0314 µM
SMILES: O=[N+]([O-])c1ccc(-c2cccc(N3CCNCC3)c2)cc1

SMILES: COc1ccccc1-c1ccccc1N1CCNCC1
Ki [1]: 0.0184 µM

SMILES: c1ccc2c(N3CCNCC3)cccc2c1
Ki [14]: 0.083 µM

Ki [1]: 0.0071 µM
Activity [3]: 3%
Ki [11]: 0.149 µM
SMILES: COc1cccc(OC)c1-c1cccc(N2CCNCC2)c1

SMILES: COc1cccc(OC)c1-c1ccccc1N1CCNCC1
Ki [1]: 0.096 µM
Activity [2]: 21%
Activity [3]: 10%

SMILES: c1ccc(-c2cccc(N3CCNCC3)c2)nc1
Ki [1]: 0.08 µM
Activity [3]: 27%
Ki [11]: 0.0149 µM

From ChEMBL document CHEMBL2163326, “Investigations on the 1-(2-biphenyl)piperazine motif: identification of new potent and selective ligands for the serotonin(7) (5-HT(7)) receptor with agonist or antagonist action in vitro or ex vivo” (J Med Chem, 2012)
